{"source": "paper PMC8311649", "about": "(Journal of Medicinal Chemistry, 2021)", "key": {"[1]": {"experiment": "Oral bioavailability PK screening in rats", "assay_type": "in vivo", "conditions": "rat; oral gavage; dose not given", "outline": "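Rats were dosed orally with the ester prodrug. F is percent absolute oral bioavailability, corrected for the molecular-weight difference between prodrug and parent.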"}, "[2]": {"system": "strains expressing class C and OXA-48 β-lactamases", "experiment": "Ceftibuten rescue against representative ceftibuten-resistant strains", "assay_type": "cell-based, K. pneumoniae and E. coli", "conditions": "ceftibuten fixed at 1 μg/mL", "outline": "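Clinical isolates of E. coli and K. pneumoniae carrying the named β-lactamase classes were tested with ceftibuten held at 1 μg/mL. The value is the minimum concentration of the β-lactamase inhibitor that restores ceftibuten antibacterial activity.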"}, "SHV-5 (class A)": {"target": "SHV-5 (class A) (Klebsiella pneumoniae, UniProt P0A3M1)", "sequence (P0A3M1 22-286, species assumed)": "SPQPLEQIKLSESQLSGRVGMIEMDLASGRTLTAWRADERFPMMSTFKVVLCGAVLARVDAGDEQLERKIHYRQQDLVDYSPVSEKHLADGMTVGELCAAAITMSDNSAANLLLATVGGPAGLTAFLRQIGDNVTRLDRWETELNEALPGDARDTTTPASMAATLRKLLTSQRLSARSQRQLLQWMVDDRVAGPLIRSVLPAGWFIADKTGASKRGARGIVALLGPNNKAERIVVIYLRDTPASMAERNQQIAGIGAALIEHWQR", "experiment": "β-lactamase inhibition assay, SHV-5", "assay_type": "biochemical"}, "[3]": {"experiment": "Metabolic stability across all matrixes and species", "assay_type": "in vitro ADME", "conditions": "CD-1 (mouse), Sprague-Dawley (rat), beagle (dog), cynomolgus monkey, human, intestinal S9, liver S9 and plasma"}, "[4]": {"experiment": "Bidirectional permeability through Caco-2 monolayers", "assay_type": "in vitro ADME, human", "conditions": "human, Caco-2, pH 7.4, recovery (%), 5 µM, 120 minutes"}, "Caco-2 cell monolayers": {"system": "Caco-2 cell monolayers", "experiment": "Bidirectional permeability through Caco-2 monolayers", "assay_type": "in vitro ADME, human", "conditions": "for significant efflux: from ER and Papp (B-to-A); for absorption potential classification: from Papp (A-to-B)"}, "[5]": {"system": "E. coli expressing TEM-1 + CTX-M-15, CTX-M-15, or KPC-2 + SHV-12", "experiment": "Murine ascending UTI model", "design": "species or system C3H/HeJ mice", "conditions": "mouse, in vivo"}, "[6]": {"experiment": "Metabolite profiling in cryopreserved hepatocytes", "assay_type": "in vitro ADME", "conditions": "all species"}, "[7]": {"experiment": "Metabolic stability, plasma", "assay_type": "in vitro ADME", "conditions": "human"}}}
{"molecule": "CCC(=O)N[C@H]1Cc2cccc(C(=O)OCOC(=O)C(C)(C)C)c2OB1O", "note": "[compound 20, (Pivaloyloxy)methyl (R)-2-Hydroxy-3-propionamido-3,4-dihydro-2H-benzo[e][1,2]oxaborinine-8-carboxylate]", "values": [{"measurement": "oral bioavailability (F) in rats", "setting": "[1]", "result": "highest oral bioavailability"}]}
{"molecule": "O=C(CCC(F)(F)F)N[C@H]1Cc2cccc(C(=O)O)c2OB1O", "note": "[compound 7, (R)-2-Hydroxy-3-(4,4,4-trifluorobutanamido)-3,4-dihydro-2H-benzo[e][1,2]oxaborinine-8-carboxylic Acid]", "values": [{"measurement": "activity rescuing ceftibuten (in words)", "setting": "[2]", "result": "reduced activity"}]}
{"molecule": "CC(F)(F)CCC(=O)N[C@H]1Cc2cccc(C(=O)O)c2OB1O", "note": "[compound 14, (R)-3-(4,4-Difluoropentanamido)-2-hydroxy-3,4-dihydro-2H-benzo[e][1,2]oxaborinine-8-carboxylic Acid]", "values": [{"measurement": "IC50", "setting": "SHV-5 (class A)", "result": 6, "unit": "nM"}, {"measurement": "activity rescuing ceftibuten (in words)", "setting": "[2]", "result": "reduced activity"}]}
{"molecule": "CCC(=O)N[C@H]1Cc2cccc(C(=O)O)c2OB1O", "note": "[compound 5, (R)-2-Hydroxy-3-propionamido-3,4-dihydro-2H-benzo[e][1,2]oxaborinine-8-carboxylic Acid]", "values": [{"measurement": "half-life at 3 µM", "setting": "[3]", "result": "> 120", "unit": "min"}, {"measurement": "recovery at 120 min, 5 µM", "setting": "[4]; A-to-B", "result": 103, "unit": "%"}, {"measurement": "recovery at 120 min, 5 µM", "setting": "[4]; B-to-A", "result": 106, "unit": "%"}, {"measurement": "significant efflux", "setting": "Caco-2 cell monolayers", "result": "no"}, {"measurement": "absorption potential classification", "setting": "Caco-2 cell monolayers", "result": "low (Papp (A-to-B) < 1.0 × 10^–6 cm/s: low)"}]}
{"molecule": "C#CCCC(=O)N[C@H]1Cc2cccc(C(=O)O)c2OB1O", "note": "[compound 12, (R)-2-Hydroxy-3-(pent-4-ynamido)-3,4-dihydro-2H-benzo[e][1,2]oxaborinine-8-carboxylic Acid]", "values": [{"measurement": "activity rescuing ceftibuten (in words)", "setting": "[2]", "result": "reduced activity"}]}
{"molecule": "Nc1nc(/C(=C/CC(=O)O)C(=O)N[C@@H]2C(=O)N3C(C(=O)O)=CCS[C@H]23)cs1", "note": "[CTB, ceftibuten]", "values": [{"measurement": "cfu reductions in the bladder", "setting": "[5]", "result": "≤ 2", "unit": "log10"}, {"measurement": "cfu reductions in urine", "setting": "[5]", "result": "≤ 2", "unit": "log10"}, {"measurement": "cfu reductions in the kidneys", "setting": "[5]; sc", "result": "minimal cfu reductions"}]}
{"molecule": "CCC(=O)N[C@H]1Cc2cccc(C(=O)OCOC(=O)C(CC)CC)c2OB1O", "note": "[compound 36, ((2-Ethylbutanoyl)oxy)methyl (R)-2-Hydroxy-3-propionamido-3,4-dihydro-2H-benzo[e][1,2]oxaborinine-8-carboxylate]", "values": [{"measurement": "parent remaining after hepatocyte incubation", "setting": "[6]; 2 µM and 20 µM, 37 °C, 240 min", "result": "0–5%"}, {"measurement": "metabolites detected after hepatocyte incubation", "setting": "[6]; metabolite identified as 5 (hydrolysis)", "result": "one metabolite"}, {"measurement": "recovery at 120 min, 5 µM", "setting": "[4]; A-to-B", "result": 90, "unit": "%"}, {"measurement": "recovery at 120 min, 5 µM", "setting": "[4]; B-to-A", "result": 98, "unit": "%"}, {"measurement": "significant efflux", "setting": "Caco-2 cell monolayers", "result": "yes (ER ≥ 2.0 and Papp (B-to-A) ≥ 1.0 × 10^–6 cm/s)"}, {"measurement": "absorption potential classification", "setting": "Caco-2 cell monolayers", "result": "high (Papp (A-to-B) ≥ 1.0 × 10^–6 cm/s: high)"}, {"measurement": "oral bioavailability (F) in rats", "setting": "[1]", "result": "highest oral bioavailability"}, {"measurement": "half-life at 3 µM", "setting": "[7]", "result": "~11", "unit": "min"}]}
